Assay [1] has as its target Apoptosis regulator Bcl-2 (Homo sapiens, UniProt P10415). As to the kind of experiment: Binding affinity to Bcl-2 after 30 mins by florescence polarization assay. In short, it runs like this: (§1)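 Fluorescence polarization binding assay against Mcl-1 and Bcl-2 proteins.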
Assay [2] addresses T1, Induced myeloid leukemia cell differentiation protein Mcl-1 (Homo sapiens, UniProt Q07820). As to the kind of experiment: Binding affinity to Mcl-1 after 30 mins by florescence polarization assay. In a few lines:
as §1

The test system of the next assay is Nucleic Acid. As to the kind of experiment: Induction of DNA damage in Escherichia coli pBR322 at 100 uM after 2 hrs by agarose gel electrophoresis. The class given is functional.
For assay [3], the system named is MCF7. The assay is described as follows: Cytotoxicity against human MCF7 cells transfected with Bax/Bak shRNA assessed as cell viability after 48 hrs by MTT assay. The class given is functional, cell-based. In a few lines: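 MCF-7 cells transfected with nonspecific shRNA or Bax/Bak shRNA, treated 48 h with graded doses of compound. Viability read by MTT assay.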

The subject of assay [4] is MCF7. As to the kind of experiment: Cytotoxicity against human MCF7 cells by MTT assay. The class given is functional, cell-based. (In general: Tetrazolium dyes change colour on reduction, which living cells bring about.)
The target in assay [5] is T1, Induced myeloid leukemia cell differentiation protein Mcl-1. The assay is described as follows: Binding affinity to Mcl-1 in ABT737-resistant human Nalm-6 cells assessed as disruption of Mcl-1/Bak at 5 uM after 12 to 24 hrs by coimmunoprecipitation assay. The class given is cell-based. In a few lines:
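Nalm-6 cells (ABT737-resistant) incubated with 5 μM compound for 12 or 24 h. Total cell lysates immunoprecipitated with anti-Bcl-2 or anti-Mcl-1 antibody. Precipitates and lysates resolved by SDS-PAGE and Western blotted with anti-Bcl-2, anti-Bax, anti-Mcl-1 and anti-Bak antibodies.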

In a further assay the test system is HeLa. The assay is described as follows: Cytotoxicity against human HeLa cells by MTT assay. The class given is functional, cell-based.
The next assay relates to HEK293. The assay is described as follows: Cytotoxicity against human HEK293 cells by MTT assay. The class given is cell-based.
Assay [6] deals with MCF7. The assay is described as follows: Induction of necrosis in human MCF7 cells at 10 uM after 12 to 24 hrs by Annexin V-FITC/PI staining based flow cytometry. The class given is functional, cell-based. (In general: Flow cytometry measures light scatter and fluorescence of single cells or particles in a stream.)
For a further assay, the system named is SMMC-7721. As to the kind of experiment: Cytotoxicity against human SMMC7721 cells by MTT assay. The class given is functional, cell-based.
Assay [7] in a line: Cytotoxicity against human NCI-H1688 cells by MTT assay. The class given is functional, cell-based.
Another assay relates to U-937. The assay is described as follows: Cytotoxicity against human U937 cells by MTT assay. The class given is functional, cell-based.
Another assay relates to K562. The assay is described as follows: Cytotoxicity against human K562 cells by MTT assay. The class given is functional, cell-based.
For assay [8], the system named is MCF7. The assay is described as follows: Induction of apoptosis in human MCF7 cells at 10 uM after 12 to 24 hrs by Annexin V-FITC/PI staining based flow cytometry. The class given is functional, cell-based.

Each structure is given as a SMILES string. pIC50, pKi: −log10 of the molar value. Active and inactive are the calls of the source. No cut-off for these calls is given here.

Apoptosis regulator Bcl-2, sequence (P10415 whole entry): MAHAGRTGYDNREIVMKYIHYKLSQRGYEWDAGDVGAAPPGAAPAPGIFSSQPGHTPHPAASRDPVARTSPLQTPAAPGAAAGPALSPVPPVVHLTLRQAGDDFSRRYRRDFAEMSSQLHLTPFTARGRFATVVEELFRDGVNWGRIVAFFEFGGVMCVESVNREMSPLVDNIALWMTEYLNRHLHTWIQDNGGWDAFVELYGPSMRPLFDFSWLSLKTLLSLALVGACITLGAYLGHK
T1 sequence (Q07820 whole entry): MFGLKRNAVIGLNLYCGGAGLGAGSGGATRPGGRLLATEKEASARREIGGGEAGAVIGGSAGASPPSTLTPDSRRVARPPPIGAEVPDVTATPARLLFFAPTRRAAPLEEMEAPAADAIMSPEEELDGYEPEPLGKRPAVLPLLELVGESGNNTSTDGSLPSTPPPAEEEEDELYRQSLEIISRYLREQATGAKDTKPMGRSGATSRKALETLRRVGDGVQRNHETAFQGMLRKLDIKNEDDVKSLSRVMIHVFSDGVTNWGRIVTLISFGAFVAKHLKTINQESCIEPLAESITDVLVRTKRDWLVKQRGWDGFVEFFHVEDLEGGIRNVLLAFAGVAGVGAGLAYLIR

On to `O=C1c2ccc(Br)cc2C(=O)c2cc(O)c(O)cc21`, for which the pKi in assay [1] was 6.88; in assay [2] it was 6.97.

On to `O=C1c2ccccc2C(=O)c2c1ccc(O)c2O` [ATHRAQUINONES A], for which the figures for the pKi in assay [1] and in assay [2] were 5.94 and 5.79, respectively.

Take `O=C1c2ccc(Sc3ccc(Br)cc3)cc2C(=O)c2cc(O)c(O)cc21`: the pKi in assay [1] is 7.06; in assay [2], 7.25.

In the case of `Cc1ccc(Sc2ccc3c(c2)C(=O)c2cc(O)c(O)cc2C3=O)cc1`, the values for the pKi in assay [1] and in [2] were 7.36 and 7.42, respectively.

With `O=C1c2ccccc2C(=O)c2cc(O)c(O)cc21`, the figures for the pKi in [1] and in assay [2] were 6.38 and 6.51, respectively.

With `CC(C)c1ccc(Sc2ccc3c(c2)C(=O)c2cc(O)c(O)cc2C3=O)cc1`, the outcome with Nucleic Acid, in the assay with MCF7 [3] and with MCF7 [6] was inactive. In addition, the pKi was 7.62 in [1] and 7.89 in [2]. Also, the pIC50 in the assay with MCF7 [4] was 5.21; in the assay with HeLa it was 5.28; in the assay on HEK293 it was 4.30; in the assay on SMMC-7721, 5.16; in [7], 5.36; in the assay on U-937 it was 5.39. This compound showed a pIC50 in the assay on K562 of 5.49. Moreover, the result (in [5]; with MCF7 [8]) was Active.

As to `O=C1c2ccc(Sc3ccccc3)cc2C(=O)c2cc(O)c(O)cc21`, the pKi in assay [1] is 7.15; in assay [2], 7.28.

Turning to `O=C1c2ccccc2C(=O)c2c(O)cc(O)cc21` [XANTHOPURPURIN], the negative-log Ki (pKi) is 5.77 in [1] and 5.64 in assay [2].

Regarding `O=C1c2ccccc2C(=O)c2c1cc(O)c(O)c2O`, the pKi is 6.23 in assay [1] and 6.57 in assay [2].

What is called pKi is the Ki on a negative log10 scale, so that one unit is a factor of ten. The low end stands for a high Ki, the high end for a low Ki. The term pIC50 denotes the IC50 on a negative log10 scale, so that one unit is a factor of ten.
